From ChEMBL document CHEMBL4321823, “Benzyl Phenylsemicarbazides: A Chemistry-Driven Approach Leading to G Protein-Biased Dopamine D4 Receptor Agonists with High Subtype Selectivity” (J Med Chem, 2019)

Assays:
Format in all cases: cell-based
D(2) dopamine receptor [1] = target: T1, D(2) dopamine receptor (Homo sapiens, UniProt P14416); test: Displacement of [3H] Spiperone from human D2L receptor expressed in CHO cells by competitive radioligand binding assay
D(2) dopamine receptor [2] = target: T1, D(2) dopamine receptor; test: Displacement of [3H] Spiperone from human D2S receptor expressed in CHO cells by competitive radioligand binding assay
D(3) dopamine receptor = D(3) dopamine receptor (Homo sapiens, UniProt P35462); test: Displacement of [3H] Spiperone from human D3 receptor expressed in CHO cells by competitive radioligand binding assay
D(4) dopamine receptor = target: T2, D(4) dopamine receptor (Homo sapiens, UniProt P21917); test: Displacement of [3H] Spiperone from human D4.4 receptor expressed in CHO cells by competitive radioligand binding assay
T2 sequence (P21917 whole entry): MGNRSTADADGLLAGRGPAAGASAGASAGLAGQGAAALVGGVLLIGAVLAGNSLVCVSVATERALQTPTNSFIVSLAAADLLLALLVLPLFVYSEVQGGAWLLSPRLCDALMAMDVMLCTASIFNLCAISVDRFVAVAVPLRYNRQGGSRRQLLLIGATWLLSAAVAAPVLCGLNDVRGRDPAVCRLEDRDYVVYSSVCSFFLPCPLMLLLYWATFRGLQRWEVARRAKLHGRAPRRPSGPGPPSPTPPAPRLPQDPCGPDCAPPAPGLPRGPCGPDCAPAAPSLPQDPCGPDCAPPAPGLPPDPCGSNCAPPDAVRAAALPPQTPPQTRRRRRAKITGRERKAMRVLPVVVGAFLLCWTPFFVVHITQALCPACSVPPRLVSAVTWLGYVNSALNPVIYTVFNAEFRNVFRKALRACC

Homo sapiens [3] = species: Homo sapiens; test: Selectivity index, ratio of Ki for displacement of [3H] Spiperone from human D2L receptor expressed in CHO cells to Ki for displacement of [3H] Spiperone from human D4.4 receptor expressed in CHO cells
Method in brief: (§1)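 Competition binding against [3H]spiperone on membranes of CHO cells stably expressing cloned human D2L, D2S, D3 or D4.4 receptors. Ki from monophasic curve fits; mean ± SEM of three to seven experiments, each in triplicate. Selectivity calculated as Ki(D2L, D2S or D3) divided by Ki(D4.4).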

Homo sapiens [4] = species: Homo sapiens; test: Selectivity index, ratio of Ki for displacement of [3H] Spiperone from human D2S receptor expressed in CHO cells to Ki for displacement of [3H] Spiperone from human D4.4 receptor expressed in CHO cells; method in brief: as §1
Homo sapiens [5] = species: Homo sapiens; test: Selectivity index, ratio of Ki for displacement of [3H] Spiperone from human D3 receptor expressed in CHO cells to Ki for displacement of [3H] Spiperone from human D4.4 receptor expressed in CHO cells; method in brief: as §1

Sequence of D(3) dopamine receptor (P35462 whole entry): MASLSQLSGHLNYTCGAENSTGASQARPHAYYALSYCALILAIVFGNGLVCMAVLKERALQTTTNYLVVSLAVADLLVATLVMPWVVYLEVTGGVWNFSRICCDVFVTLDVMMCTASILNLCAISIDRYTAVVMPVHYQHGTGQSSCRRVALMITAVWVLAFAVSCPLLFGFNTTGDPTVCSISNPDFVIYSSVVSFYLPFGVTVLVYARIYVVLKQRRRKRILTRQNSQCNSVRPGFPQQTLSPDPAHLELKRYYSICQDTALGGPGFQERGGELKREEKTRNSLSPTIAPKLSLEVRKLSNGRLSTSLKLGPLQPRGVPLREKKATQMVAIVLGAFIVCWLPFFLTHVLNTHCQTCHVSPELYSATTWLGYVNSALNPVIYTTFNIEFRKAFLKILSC
T1 sequence (P14416 whole entry): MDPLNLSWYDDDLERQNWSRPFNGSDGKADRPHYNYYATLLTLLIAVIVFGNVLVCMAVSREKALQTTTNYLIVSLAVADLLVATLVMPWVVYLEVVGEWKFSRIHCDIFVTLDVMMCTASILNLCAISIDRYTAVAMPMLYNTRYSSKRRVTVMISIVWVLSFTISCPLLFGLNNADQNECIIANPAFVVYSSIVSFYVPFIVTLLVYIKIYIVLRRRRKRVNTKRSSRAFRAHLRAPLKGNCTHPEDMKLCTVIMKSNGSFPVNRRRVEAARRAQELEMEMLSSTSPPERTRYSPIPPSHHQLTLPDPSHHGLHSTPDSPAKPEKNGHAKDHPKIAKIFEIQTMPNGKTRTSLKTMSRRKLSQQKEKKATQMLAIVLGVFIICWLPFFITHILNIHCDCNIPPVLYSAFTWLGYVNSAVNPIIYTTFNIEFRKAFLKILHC

Structure (SMILES)	Ki (D(2) dopamine receptor [1])	Ki (D(2) dopamine receptor [2])	Ki (D(3) dopamine receptor)	Ki (D(4) dopamine receptor)	Ratio Ki (Homo sapiens [3])	Ratio Ki (Homo sapiens [4])	Ratio Ki (Homo sapiens [5])
COc1ccc(N(Cc2ccccc2F)NC(=O)NCCCN2CCN(c3ccccc3OC)CC2)cc1	42 nM	19 nM	76 nM	2.6 nM	16	7.3	29
COc1ccccc1N1CCN(CCCNC(=O)NN(Cc2ccccc2F)c2ccc(Cl)cc2)CC1	41 nM	26 nM	95 nM	2.6 nM	16	10	36
C=CCN(NC(=O)NCCCN1CCN(c2ccccc2OC)CC1)c1ccc(OC)cc1	180 nM	340 nM	660 nM	61 nM	3	5.6	11
COc1ccccc1N1CCN(CCCNC(=O)NN(Cc2ccc(C#N)cc2)c2ccc(F)cc2)CC1	210 nM	120 nM	640 nM	15 nM	14	8	43
COc1ccccc1N1CCN(CCNC(=O)/N=N/c2ccc(F)cc2)CC1	270 nM	140 nM	120 nM	36 nM	7.5	3.9	3.3
COc1ccccc1N1CCN(CCCNC(=O)NN(Cc2ccccc2)c2ccc(Br)cc2)CC1	55 nM	34 nM	130 nM	3.4 nM	16	10	38
COc1ccccc1N1CCN(CCCNC(=O)NN(Cc2ccc(-c3ccccc3)cc2)c2ccc(F)cc2)CC1	140 nM	42 nM	110 nM	5.9 nM	24	7.1	19
O=C(NCCCN1CCN(c2ncccn2)CC1)NN(Cc1ccc(F)cc1)c1ccccc1	430 nM	310 nM	1900 nM	19 nM	23	16	100
COc1cccc(CN(NC(=O)NCCCN2CCN(c3ccccc3OC)CC2)c2ccc(F)cc2)c1	110 nM	62 nM	150 nM	5.9 nM	19	11	25
COc1ccccc1N1CCN(CCCNC(=O)NN(Cc2ccccc2)c2ccc(Cl)cc2)CC1	32 nM	23 nM	130 nM	2.9 nM	11	7.9	45
Cc1cccc(C(=O)NCN2CCN(c3ccccc3C#N)CC2)c1 [PD-168,077]	2300 nM	1100 nM	4700 nM				
O=C(NCCCN1CCN(c2ccc(Cl)cc2)CC1)NN(Cc1ccccc1)c1ccccc1	640 nM	410 nM	1100 nM	9.7 nM	66	42	110
COc1ccccc1N1CCN(CCCNC(=O)NN(Cc2ccc(F)cc2)c2ccc(F)cc2)CC1	77 nM	30 nM	85 nM	4.6 nM	17	6.5	18
O=C(NCCCN1CCN(c2ccc(Cl)cc2)CC1)NN(Cc1ccc(F)cc1)c1ccccc1	500 nM	380 nM	850 nM	17 nM	29	22	50
COc1ccccc1N1CCN(CCCNC(=O)NN(Cc2ccccc2)c2ccc(Cl)cc2Cl)CC1	35 nM	24 nM	61 nM	15 nM	2.3	1.6	4
O=C(NCCCN1CCN(c2ccc(Br)cc2)CC1)NN(Cc1ccc(F)cc1)c1ccccc1	790 nM	620 nM	1400 nM	46 nM	17	13	30
O=C(NCCCN1CCN(c2ccc(Br)cc2)CC1)NN(Cc1ccccc1)c1ccccc1			1500 nM	14 nM			
COc1ccccc1N1CCN(CCCCNC(=O)/N=N/c2ccc(F)cc2)CC1			3.1 nM		0.4	0.36	0.033
COc1ccc(N(Cc2ccccc2)NC(=O)NCCCN2CCN(c3ccccc3OC)CC2)cc1	45 nM	19 nM	120 nM	1.7 nM	26	11	71

The remaining compounds from weak to strong by Ki (D(3) dopamine receptor), led by results:

Ki (D(2) dopamine receptor [1])	Ki (D(2) dopamine receptor [2])	Ki (D(3) dopamine receptor)	Ki (D(4) dopamine receptor)	Structure (SMILES)	Ratio Ki (Homo sapiens [3])	Ratio Ki (Homo sapiens [4])	Ratio Ki (Homo sapiens [5])
580 nM	440 nM	2000 nM	18 nM	O=C(NCCCN1CCN(c2ncccn2)CC1)NN(Cc1ccccc1)c1ccccc1	32	24	110
390 nM	430 nM	1800 nM	28 nM	O=C(NCCN1CCN(c2ccc(Br)cc2)CC1)NN(Cc1ccccc1)c1ccccc1	14	15	64
490 nM	510 nM	1800 nM	44 nM	O=C(NCCN1CCN(c2ccc(I)cc2)CC1)NN(Cc1ccccc1)c1ccccc1	11	12	38
690 nM	670 nM	1300 nM	21 nM	O=C(NCCCN1CCN(c2ccc(I)cc2)CC1)NN(Cc1ccccc1)c1ccccc1	33	32	62
210 nM	300 nM	860 nM	64 nM	C=C(C)CN(NC(=O)NCCCN1CCN(c2ccccc2OC)CC1)c1ccc(OC)cc1	3.3	4.7	13
100 nM	71 nM	700 nM	9 nM	COc1ccccc1N1CCN(CCNC(=O)NN(Cc2ccccc2)c2ccc(F)cc2)CC1	11	7.9	78
160 nM	110 nM	400 nM	2.9 nM	COc1ccc(N(Cc2ccc(F)cc2)NC(=O)NCCCN2CCN(c3ccccc3OC)CC2)cc1	55	38	140
150 nM	110 nM	320 nM	33 nM	COc1ccc(N(Cc2cccc(OC)c2)NC(=O)NCCCN2CCN(c3ccccc3OC)CC2)cc1	4.5	3.3	9.7
150 nM	94 nM	280 nM	12 nM	COc1ccccc1N1CCN(CCCNC(=O)NN(Cc2ccc(C#N)cc2)c2ccc(Cl)cc2Cl)CC1	13	7.8	23
250 nM	110 nM	220 nM	16 nM	COc1ccc(N(Cc2ccc(C#N)cc2)NC(=O)NCCCN2CCN(c3ccccc3OC)CC2)cc1	16	6.9	14
92 nM	47 nM	160 nM	3.6 nM	COc1ccccc1N1CCN(CCCNC(=O)NN(Cc2ccccc2F)c2ccc(F)cc2)CC1	26	13	44
110 nM	51 nM	140 nM	20 nM	COc1ccccc1N1CCN(CCCNC(=O)/N=N/c2ccc(F)cc2)CC1	5.5	2.6	7
45 nM	22 nM	92 nM	3.3 nM	COc1ccccc1N1CCN(CCCNC(=O)NN(Cc2ccccc2F)c2ccc(Br)cc2)CC1	14	6.7	28
73 nM	46 nM	88 nM	3.8 nM	COc1ccccc1N1CCN(CCCNC(=O)NN(Cc2cccc(F)c2)c2ccc(F)cc2)CC1	19	12	23
59 nM	35 nM	86 nM	6.2 nM	COc1ccc(N(Cc2cccc(F)c2)NC(=O)NCCCN2CCN(c3ccccc3OC)CC2)cc1	10	5.6	14
160 nM	94 nM	76 nM	4.4 nM	COc1ccccc1N1CCN(CCCCNC(=O)NN(Cc2ccccc2)c2ccc(F)cc2)CC1	36	21	17
